KLF5 inh: suppresses KLF5 promoter-driven expression | 290,000 compounds, 0.23% hits | inhibition, % at 5 µM | DLD-1 KLF5 promoter-luciferase reporter, luminescence;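 active means inhibition above a per-plate limit of that plate's mean compound inhibition plus 3 SD, cut at about 60% in these data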;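 further: 0% = DMSO wells and 100% = LY294002 at 200 µM; higher means less KLF5 promoter-driven luciferase light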
HIF act: HIF pathway transcriptional activation; U2OS HRE-luciferase reporter, luminescence; normalized: DMSO 0%, desferrioxamine 100%; activation, % at 7.5 µM (by protocol); 300,000 compounds, 0.32% hits; AID 1910;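 active means mean activation of at least 10% of the iron chelator positive control signal, with at least half of replicates also reaching 10%; inconclusive means mean and replicate majority disagree about reaching 10%; inactive means mean and most replicates under 10%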
T cruzi inh: blocks replication of Trypanosoma cruzi. T. cruzi beta-gal in NIH3T3, luminescence, 90 h. inhibition, % (concentration not given with the values). 300,000 compounds, 1.4% hits. AID 1885;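 active means mean inhibition across valid replicates above about 55%, limit read from the data; inconclusive means mean below that limit but half or more replicates reach it; inactive means mean below it, under half of replicates reach it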;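 further: signal also drops with host cell toxicity which is not excluded here; 0% = plate median of DMSO wells and 100% = zero luminescence signal; higher percent means less beta-gal luminescence so fewer parasites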
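Material: NIH/3T3 host cells with β-galactosidase reporter T. cruzi; Input: 5,000 host fibroblasts per well; Medium: DMEM, 2% fetal bovine serum; Compound: 50 nL DMSO compound solution per well; Schedule: 3 h host attachment, then at least 90 h co-culture; Detection: luminescent β-galactosidase signal after 60 min lysis.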
Beta apoptosis: blocks beta cell apoptosis. 300,000 compounds, 0.8% hits. INS-1E cytokine-induced death, ATP luminescence, 48 h; percent of positive-control rescue, neutral wells zero. protection from apoptosis, % (test concentration not listed);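 active means Every replicate reaches about 75%, or at least half do and their mean reaches it too, limit read from the data; inconclusive means At least half of replicates reach the limit but their mean does not; inactive means Under half of replicates reach the limit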;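 further: 0% = cytokine-treated negative control wells and 100% = positive control rescue; higher means more ATP so stronger rescue from cytokine killing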
A1 inh: inhibitors of the anti-apoptotic protein A1, read as caspase activation; MEF A1-2A-BIM cells, Caspase-Glo 3/7 luminescence, 3 h; percent of clofoctol response, vehicle zero; 330,000 compounds, 0.066% hits; caspase activation, % (test concentration not listed);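 active means over half of replicate activation scores above 10%, or exactly half above 10 with the replicate mean above 10; inconclusive means replicate mean below 10 yet half the replicates above 10; inactive means over half of replicates below 10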
The depositor's hits bear a star. A selection: hits, their analogues and other compounds. The true share with any hit is near 2.3%.

For COC(=O)c1ccc(NC(=O)CCN2CCN(Cc3ccccc3)CC2)cc1 the results were KLF5 inh -3, HIF act 1, T cruzi inh 65*, Beta apoptosis -8 and A1 inh 0.
Cc1c(C(=O)N2CC3(CC(c4cccc(NC(=O)CC(c5ccccc5)c5ccccc5)c4)=NO3)C[C@@H]2C(N)=O)cc([N+](=O)[O-])cc1[N+](=O)[O-] (some centres undefined) was read as HIF act -1, T cruzi inh 67*, Beta apoptosis -5 and A1 inh -1.
Screening O=S(=O)(c1ccc(Cl)cc1)N1CCC(N2CCOCC2)CC1 returned KLF5 inh -12, HIF act 0, T cruzi inh 3, Beta apoptosis -10 and A1 inh -1.
`CCCCn1c(-c2ccccc2C)nc2cc3[nH]c(=O)c(C(C)C)nc3cc21` gave KLF5 inh 4, HIF act 0, T cruzi inh 30, Beta apoptosis 8 and A1 inh 0.
For COc1ccc(N2CCN(c3nc(Nc4ccc(C)c(F)c4)nc(N4CCCC4)n3)CC2)cc1 the results were KLF5 inh 11, HIF act 0, T cruzi inh 68*, Beta apoptosis 33 and A1 inh -1.
O=S(=O)(c1ccc2c(c1)CCCC2)N1CCNCC1 was read as Beta apoptosis -5 and A1 inh -1.
Cc1ccc(C)c(OC(=O)c2cccc(S(=O)(=O)N3CCN(C)CC3)c2)c1 was read as KLF5 inh -28, HIF act 0, T cruzi inh 3, Beta apoptosis 1 and A1 inh 0.
Screening CCCCC1(Cc2ccc([N+](=O)[O-])cc2)C(=O)N(c2ccccc2)N(c2ccccc2)C1=O returned KLF5 inh 14, HIF act 0, T cruzi inh 18, Beta apoptosis 101* and A1 inh 0.
CC(C)NC(=O)c1ccc(N(Cc2ccc(Cl)cc2)S(C)(=O)=O)cc1 was read as KLF5 inh -18, HIF act -4, T cruzi inh -16, Beta apoptosis -6 and A1 inh 1.
CC1(C)Cc2c(C#N)c(SCCC#N)nc(N3CCOCC3)c2CO1 was read as KLF5 inh -27, HIF act 35*, T cruzi inh 15, Beta apoptosis -5 and A1 inh 0.
`CCc1ccc2oc(-c3cc(N=Cc4cccc(OC)c4O)ccc3O)nc2c1` gave KLF5 inh -77, HIF act -1, T cruzi inh 64*, Beta apoptosis -5 and A1 inh -8.
CC(=O)c1cccc(NC(=O)CN(C)S(=O)(=O)c2cccc3nsnc23)c1 was read as KLF5 inh -16, HIF act 14*, T cruzi inh -14, Beta apoptosis -3 and A1 inh 1.
OC(CNCCC1C=Nc2ccccc21)Cn1c2ccc(Cl)cc2c2cc(Cl)ccc21 (centres undefined) was read as KLF5 inh -9, HIF act -1, T cruzi inh inconclusive, Beta apoptosis 100* and A1 inh 3.
For Cc1nc(C(=O)Nc2ccc(Cl)cc2)sc1C1(C)CC(c2cccc([N+](=O)[O-])c2)=NO1 (centres undefined) the results were HIF act 0, T cruzi inh 66*, Beta apoptosis 14 and A1 inh 0.
`CCS(=O)(=O)NCC(c1cccnc1)N1CCN(c2ccc(OC)cc2)CC1` (centres undefined) gave KLF5 inh 4, HIF act 0, T cruzi inh 58*, Beta apoptosis -6 and A1 inh 0.
For CN1CCN(c2ccc(C(=O)c3ccccc3)cc2[N+](=O)[O-])CC1 the results were KLF5 inh -17, HIF act 1, T cruzi inh 56*, Beta apoptosis -6 and A1 inh 0.
`CCOC(=O)C1CCCN(C2CCN(Cc3nc(-c4ccccc4)no3)CC2)C1` (centres undefined) gave KLF5 inh -27, HIF act 0, T cruzi inh 70*, Beta apoptosis -1 and A1 inh 1.
`CN1CCN(CCCNC(=O)c2ccc(/C=C3/Sc4ccccc4N(Cc4cccc(Cl)c4)C3=O)cc2)CC1` gave KLF5 inh -37, HIF act 0 and T cruzi inh 58*.
Cc1cc(C)c2c(N)c(C(=O)Nc3ccccc3Br)sc2n1 was read as KLF5 inh -110, HIF act -18, T cruzi inh 48, Beta apoptosis 3 and A1 inh -1.
COCCN(Cc1ccccc1)C(=O)C1CCN(S(=O)(=O)c2ccc3c(c2)OCCO3)CC1 was read as Beta apoptosis -5 and A1 inh 0.
`CCOc1ccc(CCNC(=O)c2ccc(OCc3c(C)noc3C)cc2)cc1OCC` gave HIF act 0, T cruzi inh 3, Beta apoptosis 4 and A1 inh 0.
`O=[N+]([O-])c1ccc(/C=N/Nc2ncccc2[N+](=O)[O-])s1` gave HIF act 1, T cruzi inh -27, Beta apoptosis -38 and A1 inh -9.
For Cc1ccccc1NC(=S)c1ccc2ccccc2n1 the results were KLF5 inh -61, HIF act 4, T cruzi inh -14, Beta apoptosis 11 and A1 inh 0.
Screening COc1ccc(-c2nc(CCl)cs2)cc1 returned KLF5 inh -29, HIF act 1, T cruzi inh 6, Beta apoptosis -6 and A1 inh -1.
`O=C(CSC1=NCCS1)Nc1ccc2ccccc2c1` gave KLF5 inh -17, HIF act 1, T cruzi inh -16, Beta apoptosis 2 and A1 inh -1.
COc1cccc(OC)c1C(=O)NC(=S)NNC(=O)[C@H]1C[C@@H]1c1ccccc1 was read as KLF5 inh 1, HIF act 0, T cruzi inh -59 and A1 inh 1.
COc1ccc2cc3cc(C(=O)N4CCN(c5ccccn5)CC4)oc3nc2c1 was read as KLF5 inh -10, HIF act 56*, T cruzi inh 8, Beta apoptosis 0 and A1 inh 0.
CN(C(=O)COc1ccc(-c2nnco2)cc1)C1CCS(=O)(=O)C1 (centres undefined) was read as HIF act -7, T cruzi inh -8, Beta apoptosis -5 and A1 inh 0.
Screening O=C(CSc1nnnn1-c1ccccc1)Nc1ccc(N2CCOCC2)c(Cl)c1 returned KLF5 inh -18, HIF act 0, T cruzi inh 10, Beta apoptosis -3 and A1 inh 0.
CC(C)(C)OC(=O)NCCCCCNC(=O)c1nc[nH]c1C(=O)N1CCN(C(=O)OC(C)(C)C)CC1 was read as Beta apoptosis -3 and A1 inh -1.
For COc1cc(NS(=O)(=O)c2ccc(C)cc2)c2ncccc2c1 the results were KLF5 inh -15, HIF act 1, T cruzi inh 78*, Beta apoptosis 45 and A1 inh 0.

High-throughput results from PubChem.
